In ChEMBL document CHEMBL3124859, “Novel Peptidomimetic Hepatitis C Virus NS3/4A Protease Inhibitors Spanning the P2-P1' Region” (ACS Med Chem Lett, 2014):
In brackets after ≈: the same amount, converted by molar mass. One block for each molecule: values may come before it.

Key:
[1] = Inhibition of Hepatitis C virus genotype 1a full length NS3/2K-NS4A protease using Ac-DED(Edans)EEAbupsi[COO]ASK(Dabcyl)-NH2 as substrate incubated for 10 mins prior to substrate addition by FRET analysis; parameters: species or system Hepatitis C virus subtype 1a
in vitro = conditions: human
[2] = Half life in human liver microsomes at 1 uM after 5 mins by LC/MS/MS analysis
NS3 protease [3] = target: NS3 protease (Hepacivirus C, UniProt C1KIQ2, A156T); assay: Inhibition of Hepatitis C virus genotype 1a full length NS3/2K-NS4A protease A156T mutant using Ac-DED(Edans)EEAbupsi[COO]ASK(Dabcyl)-NH2 as substrate incubated for 10 mins prior to substrate addition by FRET analysis; parameters: species or system Hepatitis C virus subtype 1a
Sequence of NS3 protease (Hepacivirus C, UniProt C1KIQ2, A156T) (C1KIQ2 entry or part of it A156T): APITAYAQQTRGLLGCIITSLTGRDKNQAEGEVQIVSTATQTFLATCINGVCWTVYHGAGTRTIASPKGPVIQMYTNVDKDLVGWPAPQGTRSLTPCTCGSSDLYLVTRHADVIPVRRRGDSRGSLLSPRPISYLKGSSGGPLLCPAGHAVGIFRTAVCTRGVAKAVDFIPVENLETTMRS
Procedure, shortened: (§1)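 Ki (nM ± SD) determined against each resistant NS3/4A protease variant. A vitality value was calculated for each variant as V = [Ki × (kcat/Km)]variant / [Ki × (kcat/Km)]wild-type, normalising for the effect of the substitution on catalytic efficiency.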

[4] = Cytotoxicity against human HuH7 cells; format: cell-based, Huh-7
[5] = Apparent permeability from apical to basolateral side of human Caco2 cells at 10 uM; conditions: Caco-2
Hepatitis C virus = assay: Antiviral activity against Hepatitis C virus genotype 1b infected in human HuH7 cells by subgenomic replicon-based luciferase assay; format: functional, organism-based, Hepacivirus hominis; conditions: Huh-7
Procedure, shortened: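 Huh-7 replicon cell line carrying a subgenomic HCV genotype 1b RNA replicon with a firefly luciferase reporter; replicon inhibition read by luciferase signal and reported as EC50.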

NS3 protease [6] = target: NS3 protease (Hepacivirus C, UniProt C1KIQ2, R155K); assay: Inhibition of Hepatitis C virus genotype 1a full length NS3/2K-NS4A protease R155K mutant using Ac-DED(Edans)EEAbupsi[COO]ASK(Dabcyl)-NH2 as substrate incubated for 10 mins prior to substrate addition by FRET analysis; parameters: species or system Hepatitis C virus subtype 1a; procedure, shortened: as §1
Sequence of NS3 protease (Hepacivirus C, UniProt C1KIQ2, R155K) (C1KIQ2 entry or part of it R155K): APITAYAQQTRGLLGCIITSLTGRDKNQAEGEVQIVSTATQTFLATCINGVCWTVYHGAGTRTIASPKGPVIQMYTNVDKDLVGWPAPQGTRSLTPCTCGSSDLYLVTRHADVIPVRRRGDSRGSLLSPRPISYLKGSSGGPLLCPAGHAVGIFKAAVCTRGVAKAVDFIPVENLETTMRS

NS3 protease [7] = target: NS3 protease (Hepacivirus C, UniProt C1KIQ2, D168V); assay: Inhibition of Hepatitis C virus genotype 1a full length NS3/2K-NS4A protease D168V mutant using Ac-DED(Edans)EEAbupsi[COO]ASK(Dabcyl)-NH2 as substrate incubated for 10 mins prior to substrate addition by FRET analysis; parameters: species or system Hepatitis C virus subtype 1a; procedure, shortened: as §1
Sequence of NS3 protease (Hepacivirus C, UniProt C1KIQ2, D168V) (C1KIQ2 entry or part of it D168V): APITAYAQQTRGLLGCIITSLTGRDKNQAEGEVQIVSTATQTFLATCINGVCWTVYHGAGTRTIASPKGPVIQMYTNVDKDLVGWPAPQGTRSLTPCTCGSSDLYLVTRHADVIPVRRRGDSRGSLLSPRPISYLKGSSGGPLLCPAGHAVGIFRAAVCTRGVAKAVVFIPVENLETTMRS

[8] = Solubility of the compound in phosphate buffered saline at pH 7.4 after 1 hr by LC-MS/MS analysis

Compound: CCC[C@H](NC(=O)[C@@H]1[C@H]2CCC[C@H]2CN1C(=O)[C@@H](NC(=O)[C@@H](NC(=O)c1cnccn1)C1CCCCC1)C(C)(C)C)C(=O)C(=O)NC1CC1
Ki [1]: 40 nM

Compound: COc1ccc2c(O[C@@H]3C[C@H]4C(=O)N[C@]5(C(=O)O)C[C@H]5/C=C\CCCCC[C@H](NC(=O)OC5CCCC5)C(=O)N4C3)cc(-c3csc(NC(C)C)n3)nc2c1
Ki [1]: 300 nM

Compound: C=CCCCS(=O)(=O)NC(=O)c1ccc(NC(=O)C(NC(=O)OC(C)(C)C)c2ccc(Oc3cc(OC)nc(-c4ccccc4)n3)c(C=C)c2)cc1 (configuration not stated)
Ki [1]: 220 nM

Compound: C=Cc1cc(C(N)C(=O)Nc2cccc(C(=O)NS(=O)(=O)c3ccc(C(F)(F)F)cc3)c2)ccc1Oc1cc(OC)nc(-c2ccccc2)n1 (configuration not stated)
Ki [1]: 1200 nM

microsomal CLint at 5 min, 1 µM (in vitro; liver microsomes): 7 µL/min/mg
half-life at 5 min, 1 µM ([2]; liver microsomes): 3.23 h
Compound: C=Cc1cc(C(NC(=O)NC(C)(C)C)C(=O)Nc2cccc(C(=O)NS(=O)(=O)c3ccc(C(F)(F)F)cc3)c2)ccc1Oc1cc(OC)nc(-c2ccccc2)n1 (configuration not stated)
Ki [1]: 140 nM

Compound: C=Cc1cc(C(NC(C)=O)C(=O)Nc2cccc(C(=O)NS(=O)(=O)c3ccc(C(F)(F)F)cc3)c2)ccc1Oc1cc(OC)nc(-c2ccccc2)n1 (configuration not stated)
Ki [1]: 700 nM

Compound: C=Cc1cc(C(NC(=O)N2CCOCC2)C(=O)Nc2cccc(C(=O)NS(=O)(=O)c3ccc(C(F)(F)F)cc3)c2)ccc1Oc1cc(OC)nc(-c2ccccc2)n1 (configuration not stated)
Ki [1]: 590 nM

Compound: C=Cc1cc(C(NC(=O)c2cccnc2)C(=O)Nc2cccc(C(=O)NS(=O)(=O)c3ccc(C(F)(F)F)cc3)c2)ccc1Oc1cc(OC)nc(-c2ccccc2)n1 (configuration not stated)
Ki [1]: 240 nM

Compound: C=Cc1cc(C(NC(=O)OC2CCCC2)C(=O)Nc2cccc(C(=O)NS(=O)(=O)c3ccc(C(F)(F)F)cc3)c2)ccc1Oc1cc(OC)nc(-c2ccccc2)n1 (configuration not stated)
Ki [1]: 72 nM

Compound: C=Cc1cc(C(NC(=O)OC2CCCC2)C(=O)Nc2ccc(C(=O)NS(=O)(=O)c3ccc(C(F)(F)F)cc3)cc2)ccc1Oc1cc(OC)nc(-c2ccccc2)n1 (configuration not stated)
Ki [1]: 55 nM

Compound: C=CCCCS(=O)(=O)NC(=O)c1cccc(NC(=O)C(NC(=O)OC2CCCC2)c2ccc(Oc3cc(OC)nc(-c4ccccc4)n3)c(C=C)c2)c1 (configuration not stated)
Ki [1]: 130 nM

Compound: C=Cc1cc([C@H](NC(=O)[C@@H](NC(=O)OC(C)(C)C)C(C)(C)C)C(=O)Nc2cccc(C(=O)NS(=O)(=O)c3ccc(C(F)(F)F)cc3)c2)ccc1Oc1cc(OC)nc(-c2ccccc2)n1
Ki (NS3 protease [3]): 53 nM
CC50 [4]: ≥ 50000 nM
Papp A→B at 10 µM [5]: 9.7 ×10⁻⁶ cm/s
EC50 (Hepatitis C virus): > 50000 nM
Ki (NS3 protease [6]): 210 nM
microsomal CLint at 5 min, 1 µM (in vitro; liver microsomes): 80 µL/min/mg
Ki [1]: 24 nM
Ki (NS3 protease [7]): 110 nM
solubility at 1 h [8]: 43 µM (≈ 39.4 µg/mL)
half-life at 5 min, 1 µM ([2]; liver microsomes): 0.283 h

Compound: C=Cc1cc([C@H](NC(=O)[C@@H](NC(=O)OC(C)(C)C)C(C)(C)C)C(=O)Nc2ccc(C(=O)NS(=O)(=O)c3ccc(C(F)(F)F)cc3)cc2)ccc1Oc1cc(OC)nc(-c2ccccc2)n1
Ki [1]: 30 nM

Compound: C=Cc1cc([C@@H](NC(=O)[C@@H](NC(=O)OC(C)(C)C)C(C)(C)C)C(=O)Nc2ccc(C(=O)NS(=O)(=O)c3ccc(C(F)(F)F)cc3)cc2)ccc1Oc1cc(OC)nc(-c2ccccc2)n1
Ki [1]: 30 nM

Compound: C=CCCCS(=O)(=O)NC(=O)c1ccccc1NC(=O)[C@@H](NC(=O)[C@@H](NC(=O)OC(C)(C)C)C(C)(C)C)c1ccc(Oc2cc(OC)nc(-c3ccccc3)n2)c(C=C)c1
Ki [1]: 26 nM

Compound: C=CCCCS(=O)(=O)NC(=O)c1ccccc1NC(=O)[C@H](NC(=O)[C@@H](NC(=O)OC(C)(C)C)C(C)(C)C)c1ccc(Oc2cc(OC)nc(-c3ccccc3)n2)c(C=C)c1
Ki [1]: 33 nM

Compound: C=CCCCS(=O)(=O)NC(=O)c1cccc(NC(=O)[C@@H](NC(=O)[C@@H](NC(=O)OC(C)(C)C)C(C)(C)C)c2ccc(Oc3cc(OC)nc(-c4ccccc4)n3)c(C=C)c2)c1
Ki [1]: 88 nM

Compound: C=CCCCS(=O)(=O)NC(=O)c1cccc(NC(=O)[C@H](NC(=O)[C@@H](NC(=O)OC(C)(C)C)C(C)(C)C)c2ccc(Oc3cc(OC)nc(-c4ccccc4)n3)c(C=C)c2)c1
Ki [1]: 100 nM

Compound: C=CCCCS(=O)(=O)NC(=O)c1ccc(NC(=O)[C@@H](NC(=O)[C@@H](NC(=O)OC(C)(C)C)C(C)(C)C)c2ccc(Oc3cc(OC)nc(-c4ccccc4)n3)c(C=C)c2)cc1
Ki [1]: 96 nM

Compound: C=CCCCS(=O)(=O)NC(=O)c1ccc(NC(=O)[C@H](NC(=O)[C@@H](NC(=O)OC(C)(C)C)C(C)(C)C)c2ccc(Oc3cc(OC)nc(-c4ccccc4)n3)c(C=C)c2)cc1
Ki [1]: 110 nM

Papp A→B at 10 µM [5]: 4 ×10⁻⁶ cm/s
microsomal CLint at 5 min, 1 µM (in vitro; microsomes): 16 µL/min/mg
solubility at 1 h [8]: 5 µM (≈ 4.02 µg/mL)
half-life at 5 min, 1 µM ([2]; microsomes): 1.47 h
Compound: C=Cc1cc(C(NC(=O)OC(C)(C)C)C(=O)Nc2ccccc2C(=O)NS(=O)(=O)c2ccc(C(F)(F)F)cc2)ccc1Oc1cc(OC)nc(-c2ccccc2)n1 (configuration not stated)
Ki [1]: 240 nM

Compound: C=Cc1cc(C(NC(=O)OC(C)(C)C)C(=O)Nc2cccc(C(=O)NS(=O)(=O)c3ccc(C(F)(F)F)cc3)c2)ccc1Oc1cc(OC)nc(-c2ccccc2)n1 (configuration not stated)
Ki (NS3 protease [3]): 110 nM
CC50 [4]: ≥ 50000 nM
Papp A→B at 10 µM [5]: 1 ×10⁻⁶ cm/s
EC50 (Hepatitis C virus): 27500 nM
Ki (NS3 protease [6]): 580 nM
microsomal CLint at 5 min, 1 µM (in vitro; liver microsomes): 12 µL/min/mg
Ki [1]: 58 nM
Ki (NS3 protease [7]): 180 nM
half-life at 5 min, 1 µM ([2]; liver microsomes): 1.95 h

microsomal CLint at 5 min, 1 µM (in vitro; liver microsomes): 25 µL/min/mg
half-life at 5 min, 1 µM ([2]; liver microsomes): 0.917 h
Compound: C=Cc1cc(C(NC(=O)OC(C)(C)C)C(=O)Nc2ccc(C(=O)NS(=O)(=O)c3ccc(C(F)(F)F)cc3)cc2)ccc1Oc1cc(OC)nc(-c2ccccc2)n1 (configuration not stated)
Ki [1]: 46 nM

Papp A→B at 10 µM [5]: 1 ×10⁻⁶ cm/s
microsomal CLint at 5 min, 1 µM (in vitro; microsomes): 66 µL/min/mg
solubility at 1 h [8]: 101 µM (≈ 73.5 µg/mL)
half-life at 5 min, 1 µM ([2]; microsomes): 0.35 h
Compound: C=CCCCS(=O)(=O)NC(=O)c1ccccc1NC(=O)[C@@H](NC(=O)OC(C)(C)C)c1ccc(Oc2cc(OC)nc(-c3ccccc3)n2)c(C=C)c1
Ki [1]: 190 nM

Compound: C=CCCCS(=O)(=O)NC(=O)c1cccc(NC(=O)C(NC(=O)OC(C)(C)C)c2ccc(Oc3cc(OC)nc(-c4ccccc4)n3)c(C=C)c2)c1 (configuration not stated)
Ki [1]: 210 nM

Compound: C=Cc1cc([C@H](NC(=O)[C@@H](NC(=O)OC(C)(C)C)C(C)(C)C)C(=O)Nc2ccccc2C(=O)NS(=O)(=O)c2ccc(C(F)(F)F)cc2)ccc1Oc1cc(OC)nc(-c2ccccc2)n1
Ki [1]: 45 nM

EC50 (Hepatitis C virus): 12500 nM
Compound: C=CCCCS(=O)(=O)NC(=O)c1ccccc1NC(=O)C(NC(=O)[C@@H](NC(=O)OC(C)(C)C)C(C)(C)C)c1ccc(Oc2cc(OC)nc(-c3ccccc3)n2)c(C=C)c1 (mixture of isomers)
CC50 [4]: ≥ 50000 nM
